This excerpt belongs to a sample that is enriched for hits.
UPR XBP1 act – activators of adaptive XBP1 UPR arm, primary screen, cell-based, CHO-XBP1 luciferase reporter, luminescence, uHTS; activation, % at 20 µM; IRE1-XBP1 UPR activation; percent of tunicamycin response, DMSO as zero; hit rate 0.33% among 330,000;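 active means versus positive control, 20 µM dose yields 30% or more activation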;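 further: 100% = tunicamycin at 10 µg/mL and 0% = DMSO only wells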
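Material: CHO cell line with stable XBP1 luciferase reporter; schedule: 16-18 h cell attachment at 37 °C, then 6 h compound exposure; signal: glow luminescence from Steady-Glo reagent; medium: serum-containing F12 medium, 10% FBS; benchmarks: tunicamycin 10 µg/mL and vehicle-only wells; read-out: percent activation relative to tunicamycin reference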
CHOP inh – inhibitors of CHOP promoter induction, primary screen, cell-based, unfolded protein response, luciferase reporter. CHO-K1 CHOP-promoter luciferase, tunicamycin-induced, 15-18 h. inhibition, % at 10 µM. AID 2732, 2010. hit rate 3.8% among 220,000;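 active means compounds that reduced the stress-induced luciferase reporter signal by more than about 70% of percent inhibition, limit read from the data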;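 further: 0% = tunicamycin plus vehicle and 100% = wells without tunicamycin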
UCH37 DUB inh – inhibitors of human UCH37 deubiquitinase, primary screen, biochemical, Ub-AMC cleavage, fluorescence; Ubiquitin carboxyl-terminal hydrolase isozyme L5 (Homo sapiens), Q9Y5K5; purified proteasome/UCH37; inhibition, % (test concentration not listed); hit rate 0.33% among 330,000;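 active means mean inhibition over replicate wells above about 20%, limit read from the data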;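 further: 0% = compound-free wells with enzyme and 100% = wells lacking proteasome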
Target sequence (Q9Y5K5 whole entry, looked up): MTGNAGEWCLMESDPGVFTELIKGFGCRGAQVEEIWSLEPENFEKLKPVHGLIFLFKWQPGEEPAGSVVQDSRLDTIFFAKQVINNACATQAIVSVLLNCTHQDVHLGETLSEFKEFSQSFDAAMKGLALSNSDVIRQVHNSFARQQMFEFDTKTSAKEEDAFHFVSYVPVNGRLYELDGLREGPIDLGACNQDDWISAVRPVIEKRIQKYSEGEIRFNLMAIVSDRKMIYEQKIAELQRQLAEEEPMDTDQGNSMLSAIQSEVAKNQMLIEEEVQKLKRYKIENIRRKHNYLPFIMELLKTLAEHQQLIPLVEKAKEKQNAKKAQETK
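system = Proteasome-associated human UCH37 deubiquitinase | amount = 0.15 nM proteasome as dispensed | medium = pH 7.4 Tris-HCl (50 mM) with ovalbumin, ATP-MgCl2, DTT | incubation = 30 min preincubation with enzyme, 25 min cleavage at room temperature | detection = AMC fluorescence 355/460 nm | read-out basis = percent inhibition | controls = no-proteasome and no-compound wells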
CHOP UPR activ – activators of apoptotic CHOP UPR arm, primary screen, cell-based, CHO-CHOP luciferase reporter, luminescence, uHTS | UPR activation; percent of tunicamycin response over DMSO baseline | activation, % at 10 µM | hit rate 0.34% among 330,000;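 active means at 10 µM dose, activation of 40% or more, normalized to positive control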;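 further: 100% = tunicamycin at 10 µg/mL and 0% = DMSO alone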
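System: CHO CHOP reporter cells. Amount: 500 cells per well. Buffer or medium: F12 medium, 10% FBS. Compound dosing: one dose, 10 µM in 0.5% DMSO. Incubation: 6 h compound exposure at 37 °C after overnight seeding. Technique: Steady-Glo luciferase luminescence. Benchmarks: tunicamycin and DMSO controls.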
Fh CTSL1 inh – Fasciola hepatica cathepsin L1 inhibitors, primary screen, counter-screen for PFM18AAP inhibitor project, biochemical, QFRET, fluorogenic peptide substrate; inhibition, % at 5.96 µM; recombinant F. hepatica cathepsin L1, Z-Leu-Arg-MCA fluorescence; hit rate 0.49% among 300,000;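 active means inhibition above the mean of all tested compounds plus 3 SD, set per screening campaign, cut at about 17% in these data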;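 further: 0% = plate median of test compound wells and 100% = 1 µM Z-Phe-Ala-diazomethylketone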
Active calls of the source: *; i = inactive; / = not tested or not shown.

SMILES | UPR XBP1 act | CHOP inh | UCH37 DUB inh | CHOP UPR activ | Fh CTSL1 inh
Cc1cccn2c(=O)c3cc(C(=O)NC4CCS(=O)(=O)C4)sc3nc12 (stereo not drawn) | -2 | -15 | -449 | 2 | 2
O=C1c2cccc(OCc3ccc(F)cc3)c2CCN1Cc1ccc(F)cc1 | 0 | 85* | 3 | 1 | -1
Cc1onc(-c2c(F)cccc2Cl)c1C(=O)Nc1nc2c(s1)CCCC2 | -3 | 84* | 3 | 1 | 3
CCOC(=O)C1=C(C)C(c2ccc(OC)cc2)NC(=S)N1 (stereo not drawn) | -2 | -21 | 2 | 0 | 17*
N#CC(=NNc1ccc(S(=O)(=O)N2CCCCC2)cc1)C(N)=S | / | / | 16 | / | /
COc1ccccc1CNC(=O)c1ccc2nc3[nH]c4ccccc4c3nc2c1 | 8 | 100* | -2 | 12 | 0
CC(C)c1ccc(NS(=O)(=O)c2ccc(-n3cccn3)cc2)cc1 | 0 | / | 2 | 1 | -1
O=C(CNS(=O)(=O)c1ccccc1)NN=Cc1ccncc1 | / | / | 3 | / | /
c1ccc(-c2n[nH]c3c2CCC3)cc1 | 2 | 10 | 4 | -3 | -2
CC(C)=C1C2CCC1C1C(=O)N(NC(=O)COc3ccc(Cl)c(C)c3)C(=O)C21 (stereo not drawn) | 1 | 71* | 2 | -2 | -10
CCN(CC)c1ccc2cc(NC(=O)CCC(=O)O)c(=O)oc2c1 | -9 | 88* | i | -9 | 2
Cc1nc(N=Cc2ccc(N(C)C)cc2)sc1C | / | / | 2 | / | /
O=C(CCl)N1CCN(S(=O)(=O)c2ccc3ccccc3c2)CC1 | -14 | / | 4 | -5 | 19*
COc1ccc(-c2nn(CCC(=O)O)cc2C=NNC(N)=S)cc1 | / | / | 3 | / | /
O=C(CCl)NN=C(c1ccccc1)c1ccccc1 | -3 | 22 | 3 | 19 | 37*
CCCc1nc2c(s1)CCc1onc(-c3cccc([N+](=O)[O-])c3)c1-2 | -1 | / | 32* | -2 | -3
Oc1oc(-c2ccccc2Br)nc1C=Nc1ccc(Br)cn1 | 0 | 50 | 0 | 0 | 63*
C=CCOc1ccc(C=NNC(=O)C(C)Sc2ccccn2)cc1OC (stereo not drawn) | / | / | 7 | / | /
COc1ccc(/C=C/C(=O)Oc2cccc(/C=N/NC(=O)Cc3ccc(Br)cc3)c2)cc1 | 15 | 71* | / | 21 | -2
CCCCNC(=O)OCCNC(=O)Oc1cccc(C)c1 | -6 | 3 | 5 | -2 | 45*
COc1cccc(NC(=O)CN(C)C(=O)c2ccccc2OCc2c(C)noc2C)c1 | 0 | / | -1 | -1 | 27*
Cn1c(=NNC(=O)C2CCCCC2)sc2ccccc21 | / | / | 1 | / | /
O=C1CC(c2ccco2)Cc2nc(NCC3CCCO3)ncc21 (stereo not drawn) | -2 | 82* | 4 | -1 | 2
CC1(C)CC(=O)C(C=Nc2ccc(O)c(N=CC3=C(O)CC(C)(C)CC3=O)c2)=C(O)C1 | 12 | 31 | 7 | 5 | -2
Cc1ccc(C=NNC(=O)CNC(=O)c2cccs2)o1 | / | / | 6 | / | /
SMILES | UPR XBP1 act | CHOP inh | UCH37 DUB inh | CHOP UPR activ | Fh CTSL1 inh
O=c1cc2c(nn1Cc1ccc(Cl)cc1Cl)-c1ccccc1CC2 | -1 | 50 | 1 | -1 | 5
COc1ccc(Br)cc1C(=O)Nc1ccc(C(=O)NCC(C)C)cc1 | 2 | 56 | -2 | -1 | 5
Cc1nc2ccccc2c2oc(C(=O)NCC3COc4ccccc4O3)cc12 (stereo not drawn) | 0 | 73* | 2 | -1 | -3
O=C(NN=Cc1ccco1)c1cccc(N2CCCC2=O)c1 | / | / | 3 | / | /
Cc1ccc(N(CC(=O)NN=Cc2cccnc2)S(=O)(=O)c2ccccc2)cc1 | / | / | 1 | / | /
Cc1noc(C)c1COc1ccccc1C(=O)N(C)CC(=O)Nc1ccc(Cl)c(Cl)c1 | -2 | / | 1 | -2 | 4
CCOC(=O)C1=C(N)n2c(sc(=Cc3ccccc3)c2=O)=C(C(=O)OCC)C1c1ccccc1 (stereo not drawn) | / | / | 6 | / | /
CCc1sc(-c2c(C#N)c(N)nc3c2CCCCCC3)cc1[N+](=O)[O-] | 1 | 76* | 2 | 1 | -1
Cc1ccc(C)c(N2CCN(C(=O)c3csc4ccccc34)CC2)c1 | 1 | 80* | 6 | 0 | 6
COc1ccc(C(=O)c2ccccc2)cc1 | -1 | -1 | 2 | 2 | -2
Cc1ccc(Cl)cc1NS(=O)(=O)c1ccccc1 | / | / | 2 | / | /
Cc1cc(Cl)ccc1NC(=O)CCC(=O)NN=Cc1cccnc1 | / | / | 5 | / | /
CC(C)=NNc1nc2sc3c(c2c(=O)[nH]1)CC(C)(C)OC3 | -3 | -20 | -16 | 0 | -1
CC1CCCC(C)N1N=Cc1ccc(Cl)cc1 (stereo not drawn) | / | / | 2 | / | /
COc1cc(C=c2sc3nc(-c4ccccc4)c(-c4ccccc4)n3c2=O)cc(OC)c1OC | / | / | 6 | / | /
O=C(Cn1ncc(N2CCOCC2)c(Cl)c1=O)c1ccc(Cl)cc1 | 1 | 25 | 3 | 13 | 2
O=C(c1ccc(CSc2nc3ccncc3[nH]2)cc1)N1CCCCCC1 | -4 | 23 | 4 | 0 | 0
CCOc1ccc(S(N)(=O)=O)cc1-c1nc2c(C(C)(C)C)nn(C)c2c(=O)[nH]1 | 2 | 14 | 2 | -1 | 1
CCCCCCCCn1c2c(c(=N)c3ccccc31)CCC2 | 15 | 77* | 1 | 16 | /
Cn1nc(-c2ccc(Cl)cc2)nc2c(=O)n(C)c(=O)nc1-2 | -4 | / | 92* | -9 | 113*
Cc1ccc2[nH]c(=O)c(CN(Cc3nnnn3C3CCCC3)C3CCCCC3)cc2c1 | -2 | 63 | 1 | -1 | 7
Cc1cccc2sc(NC(=O)C3CCN(S(=O)(=O)c4cc([N+](=O)[O-])ccc4Cl)CC3)nc12 | 0 | 70* | 3 | 9 | 4
COc1ccc2c(c1)c(C(=O)NN=Cc1ccc(Cl)cc1)c(C)n2C | / | / | 0 | / | /
CCOC(=O)N1CCC(Nc2c(OCC)c(=O)c2=O)CC1 | -3 | 4 | 5 | 1 | 36*
O=C(NCCCN1CCOCC1)C(=O)NN=Cc1c2ccccc2cc2ccccc12 | / | / | 2 | / | /
O=c1[nH]nc(Cc2ccc(-c3cccc(Cl)c3)o2)c2ccccc12 | 5 | 72* | 0 | 7 | 5
Cc1ccc(C)c(NC(=O)c2ccccc2NS(=O)(=O)c2cc([N+](=O)[O-])ccc2C)c1 | 8 | 74* | 5 | 8 | -2
CC(=O)c1cn(CC(=O)Nc2ccc(C)c(C)c2)c2ccccc12 | -1 | 19 | 3 | -1 | -4
CCN(C(=O)COc1ccccc1[N+](=O)[O-])C1CCS(=O)(=O)C1 (stereo not drawn) | 1 | 20 | 2 | 0 | -1
